{
  "source": "ChEMBL document CHEMBL1148824",
  "about": "“Quinazolinone derivatives as orally available ghrelin receptor antagonists for the treatment of diabetes and obesity” (J Med Chem, 2007)",
  "key": {"[1]": {"target": "T1, Growth hormone secretagogue receptor type 1 (Homo sapiens, UniProt Q92847)", "T1 sequence (Q92847 whole entry)": "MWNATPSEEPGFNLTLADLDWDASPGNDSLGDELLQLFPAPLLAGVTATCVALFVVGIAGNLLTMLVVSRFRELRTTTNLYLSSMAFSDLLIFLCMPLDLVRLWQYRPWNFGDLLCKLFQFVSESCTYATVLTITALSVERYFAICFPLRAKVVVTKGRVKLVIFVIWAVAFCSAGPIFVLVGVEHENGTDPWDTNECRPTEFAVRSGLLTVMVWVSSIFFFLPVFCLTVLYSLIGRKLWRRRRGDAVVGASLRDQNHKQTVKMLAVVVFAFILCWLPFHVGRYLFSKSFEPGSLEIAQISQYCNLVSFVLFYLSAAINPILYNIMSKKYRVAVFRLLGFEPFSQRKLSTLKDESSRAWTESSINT", "assay": "Antagonist activity at human recombinant GHSR1a expressed in HEK293F cells by [35S]GTP-gamma-S binding assay", "format": "functional, cell-based", "procedure,_shortened": "(§1)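 Functional read-out as GTPγS binding to membranes from HEK293F cells overexpressing recombinant GHS-R1a; values are the mean of at least two replicates.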"}, "Ghrelin receptor": {"target": "Ghrelin receptor (Ovis aries, UniProt Q8MHZ5)", "sequence (Q8MHZ5 whole entry)": "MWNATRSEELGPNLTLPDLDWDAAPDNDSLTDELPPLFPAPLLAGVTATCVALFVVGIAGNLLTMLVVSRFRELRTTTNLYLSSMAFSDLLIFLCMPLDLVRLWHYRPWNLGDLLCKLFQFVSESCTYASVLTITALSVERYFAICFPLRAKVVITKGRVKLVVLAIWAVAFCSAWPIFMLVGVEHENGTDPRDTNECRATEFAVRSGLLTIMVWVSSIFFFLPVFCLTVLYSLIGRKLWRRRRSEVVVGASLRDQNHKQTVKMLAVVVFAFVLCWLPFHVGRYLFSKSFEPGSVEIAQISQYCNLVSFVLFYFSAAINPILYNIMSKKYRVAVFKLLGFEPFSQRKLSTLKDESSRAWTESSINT", "assay": "Displacement of [125I]ghrelin from ovine recombinant GHSR1a expressed in HEK293F cells after 6 hrs by scintillation proximity assay", "format": "cell-based"}, "[2]": {"assay": "Cmax in Wistar rat at 3 mg/kg, po", "format": "ADME, organism-based", "set-up": "dose 3 mg/kg, route oral", "conditions": "in vivo", "procedure,_shortened": "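Wistar rat pharmacokinetic screen; single oral dose of 3 mg/kg in PEG400/methanesulfonic acid (80:20) vehicle; plasma exposure measured.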"}, "[3]": {"target": "T1, Growth hormone secretagogue receptor type 1", "assay": "Agonist activity at human recombinant GHSR1a expressed in HEK293F cells assessed as stimulation of [35S]GTP-gamma-S binding relative to ghrelin", "format": "functional, cell-based", "procedure,_shortened": "as §1"}, "[4]": {"assay": "Cmax in po dosed DIO C57BL/6 mouse after 5 hrs", "format": "ADME, organism-based", "set-up": "route oral", "conditions": "in vivo"}, "Mus musculus": {"tested_on": "Mus musculus", "assay": "Increase in food intake in DIO C57BL/6 mouse at 30 mg/kg, after 5 hrs relative to control", "format": "functional"}, "Brain": {"tested_on": "Brain", "assay": "Drug level in po dosed DIO C57BL/6 mouse brain after 5 hrs relative to plasma concentration", "format": "ADME, organism-based"}, "Rattus norvegicus": {"tested_on": "Rattus norvegicus", "assay": "Decrease in blood glucose level in DIO Wistar rat using at 10 mg/kg after 5 hrs by IPGTT test relative to control", "format": "functional", "set-up": "scale not given: the % may be the effect or the level left"}, "Cytochrome P450 2D6": {"target": "Cytochrome P450 2D6 (Homo sapiens, UniProt P10635)", "sequence (P10635 whole entry)": "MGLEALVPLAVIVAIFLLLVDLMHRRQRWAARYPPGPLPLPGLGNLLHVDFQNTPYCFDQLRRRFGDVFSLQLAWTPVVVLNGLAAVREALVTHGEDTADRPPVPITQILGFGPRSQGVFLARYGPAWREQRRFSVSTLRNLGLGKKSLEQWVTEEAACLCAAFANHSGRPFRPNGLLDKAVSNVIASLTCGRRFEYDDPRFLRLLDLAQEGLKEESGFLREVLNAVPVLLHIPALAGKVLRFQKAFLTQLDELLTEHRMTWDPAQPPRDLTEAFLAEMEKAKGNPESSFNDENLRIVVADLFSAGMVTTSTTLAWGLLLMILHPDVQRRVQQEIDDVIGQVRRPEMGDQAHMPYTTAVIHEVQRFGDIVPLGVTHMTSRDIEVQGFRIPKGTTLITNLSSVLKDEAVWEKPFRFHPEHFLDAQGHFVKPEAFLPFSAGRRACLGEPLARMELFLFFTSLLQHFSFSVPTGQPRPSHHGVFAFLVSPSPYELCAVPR", "assay": "Inhibition of CYP2D6", "format": "ADME"}, "[5]": {"target": "T2, 5-hydroxytryptamine receptor 2C (Homo sapiens, UniProt P28335)", "T2 sequence (P28335 whole entry)": "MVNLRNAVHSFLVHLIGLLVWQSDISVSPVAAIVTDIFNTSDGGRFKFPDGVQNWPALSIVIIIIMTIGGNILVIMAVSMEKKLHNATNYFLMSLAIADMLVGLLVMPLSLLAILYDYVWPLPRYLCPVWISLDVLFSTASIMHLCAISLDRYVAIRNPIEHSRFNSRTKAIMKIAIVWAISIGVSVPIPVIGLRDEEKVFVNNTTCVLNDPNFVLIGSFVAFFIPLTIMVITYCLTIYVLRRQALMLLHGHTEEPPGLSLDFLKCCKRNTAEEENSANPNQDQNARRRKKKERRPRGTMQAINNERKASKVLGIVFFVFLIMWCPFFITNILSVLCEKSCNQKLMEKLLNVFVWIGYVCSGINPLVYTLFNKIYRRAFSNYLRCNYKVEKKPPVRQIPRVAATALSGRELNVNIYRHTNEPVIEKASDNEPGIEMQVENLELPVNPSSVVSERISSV", "assay": "Displacement of […] from 5HT2c receptor"}, "[6]": {"assay": "Aqueous solubility at pH 7.2", "format": "physicochemical"}},
  "data": [
    {"compound": "Cc1ccccc1-c1nc2ccc(-c3ccc(Cl)cc3)cc2c(=O)n1CC1CCCN(CCF)C1", "note": "(stereo unspecified)", "values": [
      {"measurement": "Kb", "setting": "[1]", "result": 14, "unit": "nM"},
      {"measurement": "Ki", "setting": "Ghrelin receptor", "result": 16, "unit": "nM"},
      {"measurement": "Cmax", "setting": "[2]", "result": 100, "unit": "nM"},
      {"measurement": "E/Emax", "setting": "[3]", "result": -9, "unit": "%"}
    ]},
    {"compound": "CC(C)N1CCCC(Cn2c(-c3ccc(OCCO)cc3F)nc3ccc(Oc4ccc(F)cc4)cc3c2=O)C1", "note": "(racemic)", "values": [
      {"measurement": "Cmax", "setting": "[4]", "result": 5.7, "unit": "µM"},
      {"measurement": "Activity", "setting": "Mus musculus", "result": 4, "unit": "%"},
      {"measurement": "Drug uptake", "setting": "Brain", "result": "< 0.001", "unit": "%"}
    ]},
    {"compound": "CCN1CCC[C@H](Cn2c(-c3ccc(C(F)(F)F)cc3)nc3ccc(-c4ccc(Cl)cc4)cc3c2=O)C1", "values": [
      {"measurement": "Ki", "setting": "Ghrelin receptor", "result": 16, "unit": "nM"}
    ]},
    {"compound": "Cc1ccccc1-c1nc2ccc(Oc3ccc(F)cc3)cc2c(=O)n1C[C@H]1CCCN(C(C)C)C1", "note": "(stereo in doubt; 36) [listing 1 of 2 here]", "values": [
      {"measurement": "Activity", "setting": "Rattus norvegicus", "result": -19, "unit": "%"},
      {"measurement": "IC50", "setting": "Cytochrome P450 2D6", "result": 0.09, "unit": "µM"},
      {"measurement": "Ki", "setting": "Ghrelin receptor", "result": 0.86, "unit": "nM"},
      {"measurement": "Cmax", "setting": "[4]", "result": 3.1, "unit": "µM"},
      {"measurement": "Cmax", "setting": "[2]", "result": 90, "unit": "nM"},
      {"measurement": "Activity", "setting": "Mus musculus", "result": -7, "unit": "%"},
      {"measurement": "Ki", "setting": "[5]", "result": "> 1000", "unit": "nM"},
      {"measurement": "Drug uptake", "setting": "Brain", "result": 1, "unit": "%"},
      {"measurement": "solubility", "setting": "[6]", "result": 250, "unit": "µM"}
    ]},
    {"compound": "Cc1ccccc1-c1nc2ccc(Oc3ccc(F)cc3)cc2c(=O)n1CC1CCCN(C(C)C)C1", "note": "(stereo unspecified)", "values": [
      {"measurement": "Kb", "setting": "[1]", "result": 0.97, "unit": "nM"},
      {"measurement": "Ki", "setting": "Ghrelin receptor", "result": 0.47, "unit": "nM"},
      {"measurement": "Cmax", "setting": "[2]", "result": 310, "unit": "nM"},
      {"measurement": "E/Emax", "setting": "[3]", "result": 23, "unit": "%"}
    ]},
    {"compound": "Cc1ccccc1-c1nc2ccc(-c3ccc(Cl)cc3)cc2c(=O)n1CC1CCCN(CC(F)(F)F)C1", "note": "(stereo unspecified)", "values": [
      {"measurement": "Ki", "setting": "Ghrelin receptor", "result": 2000, "unit": "nM"},
      {"measurement": "Cmax", "setting": "[2]", "result": 170, "unit": "nM"}
    ]},
    {"compound": "CCN1CCCC(Cn2c(-c3ccccc3OC)nc3ccc(OC)cc3c2=O)C1", "note": "(stereo unspecified)", "values": [
      {"measurement": "Ki", "setting": "Ghrelin receptor", "result": 910, "unit": "nM"}
    ]},
    {"compound": "Cc1ccccc1-c1nc2ccccc2c(=O)n1CC1CCCN(C(C)C)C1", "note": "(stereo unspecified)", "values": [
      {"measurement": "Ki", "setting": "Ghrelin receptor", "result": 1200, "unit": "nM"}
    ]},
    {"compound": "CCN1CCC[C@H](Cn2c(-c3ccccc3C)nc3ccc(-c4ccc(Cl)cc4)cc3c2=O)C1", "values": [
      {"measurement": "Activity", "setting": "Rattus norvegicus", "result": -13, "unit": "%"},
      {"measurement": "IC50", "setting": "Cytochrome P450 2D6", "result": 6.1, "unit": "µM"},
      {"measurement": "Kb", "setting": "[1]", "result": 2.8, "unit": "nM"},
      {"measurement": "Ki", "setting": "Ghrelin receptor", "result": 1.7, "unit": "nM"},
      {"measurement": "Cmax", "setting": "[4]", "result": 2.2, "unit": "µM"},
      {"measurement": "Cmax", "setting": "[2]", "result": 120, "unit": "nM"},
      {"measurement": "Activity", "setting": "Mus musculus", "result": -17, "unit": "%"},
      {"measurement": "Ki", "setting": "[5]", "result": 120, "unit": "nM"},
      {"measurement": "Drug uptake", "setting": "Brain", "result": 22, "unit": "%"},
      {"measurement": "solubility", "setting": "[6]", "result": 80, "unit": "µM"},
      {"measurement": "E/Emax", "setting": "[3]", "result": 0, "unit": "%"}
    ]},
    {"compound": "Cc1ccccc1-c1nc2ccc(Oc3ccc(F)cc3)cc2c(=O)n1C[C@H]1CCCN(C(C)C)C1", "note": "(stereo in doubt; 36) [listing 2 of 2 here]", "values": [
      {"measurement": "Kb", "setting": "[1]", "result": 0.19, "unit": "nM"},
      {"measurement": "E/Emax", "setting": "[3]", "result": 22, "unit": "%"}
    ]},
    {"compound": "CCN1CCC[C@@H](Cn2c(-c3ccc(C(F)(F)F)cc3)nc3ccc(-c4ccc(Cl)cc4)cc3c2=O)C1", "values": [
      {"measurement": "Ki", "setting": "Ghrelin receptor", "result": 240, "unit": "nM"}
    ]},
    {"compound": "Cc1nc2ccc(-c3ccc(Cl)cc3)cc2c(=O)n1C[C@H]1CCCN(C(C)C)C1", "values": [
      {"measurement": "IC50", "setting": "Cytochrome P450 2D6", "result": 9.6, "unit": "µM"},
      {"measurement": "Ki", "setting": "Ghrelin receptor", "result": 110, "unit": "nM"},
      {"measurement": "Ki", "setting": "[5]", "result": "> 1000", "unit": "nM"},
      {"measurement": "solubility", "setting": "[6]", "result": 125, "unit": "µM"},
      {"measurement": "E/Emax", "setting": "[3]", "result": 0, "unit": "%"}
    ]},
    {"compound": "Cc1ccccc1-c1nc2ccc(-c3ccc(Cl)cc3)cc2c(=O)n1CC1CN(C(C)C)CCO1", "note": "(stereo unspecified)", "values": [
      {"measurement": "Ki", "setting": "Ghrelin receptor", "result": 190, "unit": "nM"}
    ]},
    {"compound": "CCN1CCCC(Cn2c(-c3ccccc3OC)nc3cc(-c4ccc(Cl)cc4)ccc3c2=O)C1", "note": "(stereo unspecified)", "values": [
      {"measurement": "Ki", "setting": "Ghrelin receptor", "result": "> 10000", "unit": "nM"}
    ]},
    {"compound": "Cc1ccccc1-c1nc2ccc(-c3ccc(Cl)cc3)cc2c(=O)n1CC1CCCN(C2CCC2)C1", "note": "(stereo unspecified)", "values": [
      {"measurement": "Kb", "setting": "[1]", "result": 2.7, "unit": "nM"},
      {"measurement": "Ki", "setting": "Ghrelin receptor", "result": 2.5, "unit": "nM"},
      {"measurement": "Cmax", "setting": "[2]", "result": 220, "unit": "nM"},
      {"measurement": "E/Emax", "setting": "[3]", "result": -20, "unit": "%"}
    ]},
    {"compound": "Cc1ccccc1-c1nc2ccc(-c3ccc(Cl)cc3)cc2c(=O)n1CC1CCCN(CCC(F)(F)F)C1", "note": "(stereo unspecified)", "values": [
      {"measurement": "Ki", "setting": "Ghrelin receptor", "result": 250, "unit": "nM"}
    ]},
    {"compound": "Cc1ccccc1-c1nc2ccc(Oc3ccc(F)cc3)cc2c(=O)n1C[C@@H]1CCCN(C(C)C)C1", "values": [
      {"measurement": "Ki", "setting": "Ghrelin receptor", "result": 47, "unit": "nM"}
    ]},
    {"compound": "Cc1ccccc1-c1nc2ccc(-c3ccc(Cl)cc3)cc2c(=O)n1CC1CCCN(C(C)C)C1", "note": "(stereo unspecified)", "values": [
      {"measurement": "Cmax", "setting": "[2]", "result": 150, "unit": "nM"}
    ]},
    {"compound": "CCN1CCC[C@@H](Cn2c(-c3ccccc3C)nc3ccc(OC(F)(F)F)cc3c2=O)C1", "values": [
      {"measurement": "Ki", "setting": "Ghrelin receptor", "result": 95, "unit": "nM"}
    ]},
    {"compound": "Cc1ccccc1-c1nc2ccc(-c3ccc(Cl)cc3)cc2c(=O)n1CC1CCCNC1", "note": "(stereo unspecified)", "values": [
      {"measurement": "Kb", "setting": "[1]", "result": 13, "unit": "nM"},
      {"measurement": "Ki", "setting": "Ghrelin receptor", "result": 7, "unit": "nM"},
      {"measurement": "Cmax", "setting": "[2]", "result": 20, "unit": "nM"},
      {"measurement": "E/Emax", "setting": "[3]", "result": 12, "unit": "%"}
    ]},
    {"compound": "CCN1CCC[C@@H](Cn2c(-c3ccccc3C)nc3ccc(-c4ccc(Cl)cc4)cc3c2=O)C1", "values": [
      {"measurement": "Kb", "setting": "[1]", "result": 250, "unit": "nM"},
      {"measurement": "Ki", "setting": "Ghrelin receptor", "result": 71, "unit": "nM"},
      {"measurement": "E/Emax", "setting": "[3]", "result": 10, "unit": "%"}
    ]}
  ]
}
